Activity calls are given as the source filed them. No cut-off for these calls is given here.
How the values were obtained:
[1] = Plasma protein binding in human; assay type: ADME, cell-free; conditions: read-out: PPB
Rattus norvegicus = assay: Dose normalized AUC in Wistar han rat at 2 mg/kg, po; assay type: ADME, organism-based; conditions: in vivo
How it was run: (§1)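 Wistar Han rats. IV dose 1 mg/kg in DMSO/PEG200/water (10:60:30), n=2. Oral dose 2 mg/kg in imwitor/tween (1:1) by gavage, n=3. Values are averages. Derived: F%, plasma clearance, Vdss, terminal half-life and oral AUC normalized to dose.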

[2] = Fraction unbound in 10% human plasma; assay type: ADME, cell-free; conditions: 10% plasma
How it was run: (§2)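 Free fraction measured in the presence of 10% plasma (human or rat), taken as correlating with the free fraction in whole plasma.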

[3] = Plasma protein binding in rat; assay type: ADME, cell-free; conditions: read-out: PPB
[4] = target: T1, Mineralocorticoid receptor (Homo sapiens) (UniProt P08235); assay: Agonist activity at human mineralocorticoid receptor by cell-based assay
T1 sequence (whole entry): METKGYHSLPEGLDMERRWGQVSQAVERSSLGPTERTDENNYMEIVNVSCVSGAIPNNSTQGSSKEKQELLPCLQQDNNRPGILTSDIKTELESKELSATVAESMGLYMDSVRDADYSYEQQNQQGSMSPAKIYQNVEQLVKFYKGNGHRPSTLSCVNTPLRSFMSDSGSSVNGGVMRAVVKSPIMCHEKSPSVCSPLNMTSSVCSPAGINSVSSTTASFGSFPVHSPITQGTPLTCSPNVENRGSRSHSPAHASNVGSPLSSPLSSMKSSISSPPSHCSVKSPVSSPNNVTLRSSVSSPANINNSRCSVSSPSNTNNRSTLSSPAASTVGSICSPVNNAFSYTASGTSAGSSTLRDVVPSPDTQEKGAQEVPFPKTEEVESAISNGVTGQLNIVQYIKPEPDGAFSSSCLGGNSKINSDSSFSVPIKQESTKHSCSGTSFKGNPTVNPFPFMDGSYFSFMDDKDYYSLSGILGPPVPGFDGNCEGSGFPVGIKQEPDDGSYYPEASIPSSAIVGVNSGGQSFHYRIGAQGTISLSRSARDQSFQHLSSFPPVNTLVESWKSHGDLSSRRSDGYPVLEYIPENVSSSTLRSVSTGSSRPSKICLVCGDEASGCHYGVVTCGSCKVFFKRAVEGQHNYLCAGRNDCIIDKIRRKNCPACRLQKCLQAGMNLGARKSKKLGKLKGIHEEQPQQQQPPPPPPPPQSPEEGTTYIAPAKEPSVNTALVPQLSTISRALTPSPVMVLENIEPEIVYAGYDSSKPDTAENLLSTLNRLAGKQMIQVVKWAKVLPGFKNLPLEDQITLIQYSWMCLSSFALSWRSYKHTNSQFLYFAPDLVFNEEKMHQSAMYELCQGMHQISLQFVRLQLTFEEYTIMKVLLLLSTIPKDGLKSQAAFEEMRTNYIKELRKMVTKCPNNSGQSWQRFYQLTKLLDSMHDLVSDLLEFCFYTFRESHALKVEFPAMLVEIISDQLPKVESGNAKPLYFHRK

[5] = Oral bioavailability in Wistar han rat at 2 mg/kg; assay type: ADME, organism-based; conditions: in vivo; how it was run: as §1
Estrogen receptor = target: T2, Estrogen receptor (Homo sapiens, UniProt P03372); assay: Antagonist activity at human estrogen receptor alpha expressed in CHOK1 cells assessed as inhibition of beta-estradiol-induced protein interaction with steroid receptor co-activator peptide after overnight incubation by beta-galactosidase reporter gene assay; assay type: cell-based, CHO-K1
T2 sequence (P03372 whole entry): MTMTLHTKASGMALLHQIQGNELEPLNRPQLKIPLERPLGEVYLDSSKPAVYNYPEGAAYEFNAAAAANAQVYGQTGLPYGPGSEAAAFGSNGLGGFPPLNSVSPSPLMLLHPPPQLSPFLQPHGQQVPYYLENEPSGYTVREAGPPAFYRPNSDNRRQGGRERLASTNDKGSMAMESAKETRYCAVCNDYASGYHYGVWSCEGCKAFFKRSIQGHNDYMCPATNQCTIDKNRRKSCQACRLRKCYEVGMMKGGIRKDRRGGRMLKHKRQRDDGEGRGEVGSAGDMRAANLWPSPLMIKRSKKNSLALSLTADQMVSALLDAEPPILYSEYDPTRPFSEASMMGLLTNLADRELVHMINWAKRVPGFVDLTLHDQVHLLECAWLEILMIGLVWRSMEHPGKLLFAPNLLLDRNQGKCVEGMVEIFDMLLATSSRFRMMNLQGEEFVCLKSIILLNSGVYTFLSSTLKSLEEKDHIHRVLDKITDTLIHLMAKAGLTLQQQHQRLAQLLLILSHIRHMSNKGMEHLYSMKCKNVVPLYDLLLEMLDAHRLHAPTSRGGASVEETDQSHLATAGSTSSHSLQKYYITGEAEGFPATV

[6] = target: T3, Mineralocorticoid receptor (Homo sapiens, UniProt P08235); assay: Antagonist activity at human mineralocorticoid receptor overexpressed in CHOK1 cells assessed as inhibition of aldosterone-induced protein interaction with coactivator peptide after 6 hrs by luminescence assay; assay type: cell-based, CHO-K1
T3 sequence (P08235 whole entry): T1 sequence (whole entry)

[7] = Fraction unbound in 10% rat plasma; assay type: ADME, cell-free; conditions: 10% plasma; how it was run: as §2
Estrogen receptor beta = Estrogen receptor beta (Homo sapiens, UniProt Q92731); assay: Antagonist activity at human estrogen receptor beta assessed as inhibition of agonist-induced protein interaction with steroid receptor co-activator peptide by cell-based reporter gene assay
Estrogen receptor beta, sequence (Q92731 whole entry): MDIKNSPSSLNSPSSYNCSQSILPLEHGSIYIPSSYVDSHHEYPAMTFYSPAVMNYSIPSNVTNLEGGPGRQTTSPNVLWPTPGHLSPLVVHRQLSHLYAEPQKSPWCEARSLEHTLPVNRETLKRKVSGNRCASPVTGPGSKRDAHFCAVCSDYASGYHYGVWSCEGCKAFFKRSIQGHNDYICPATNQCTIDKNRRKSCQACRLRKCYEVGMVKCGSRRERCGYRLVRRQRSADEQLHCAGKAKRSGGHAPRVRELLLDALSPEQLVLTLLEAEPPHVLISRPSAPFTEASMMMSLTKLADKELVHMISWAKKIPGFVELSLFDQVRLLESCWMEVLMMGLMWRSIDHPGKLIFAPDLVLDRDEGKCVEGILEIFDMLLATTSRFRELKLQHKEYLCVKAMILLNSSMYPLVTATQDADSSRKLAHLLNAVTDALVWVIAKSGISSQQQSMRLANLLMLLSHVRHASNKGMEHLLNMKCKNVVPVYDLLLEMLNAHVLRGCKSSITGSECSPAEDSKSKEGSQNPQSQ

Glucocorticoid receptor = target: T4, Glucocorticoid receptor (Homo sapiens, UniProt P04150); assay: Antagonist activity at human glucocorticoid receptor expressed in CHOK1 cells assessed as inhibition of dexamethasone-induced protein interaction with steroid receptor co-activator peptide after overnight incubation by beta-galactosidase reporter gene assay; assay type: cell-based, CHO-K1
T4 sequence (P04150 whole entry): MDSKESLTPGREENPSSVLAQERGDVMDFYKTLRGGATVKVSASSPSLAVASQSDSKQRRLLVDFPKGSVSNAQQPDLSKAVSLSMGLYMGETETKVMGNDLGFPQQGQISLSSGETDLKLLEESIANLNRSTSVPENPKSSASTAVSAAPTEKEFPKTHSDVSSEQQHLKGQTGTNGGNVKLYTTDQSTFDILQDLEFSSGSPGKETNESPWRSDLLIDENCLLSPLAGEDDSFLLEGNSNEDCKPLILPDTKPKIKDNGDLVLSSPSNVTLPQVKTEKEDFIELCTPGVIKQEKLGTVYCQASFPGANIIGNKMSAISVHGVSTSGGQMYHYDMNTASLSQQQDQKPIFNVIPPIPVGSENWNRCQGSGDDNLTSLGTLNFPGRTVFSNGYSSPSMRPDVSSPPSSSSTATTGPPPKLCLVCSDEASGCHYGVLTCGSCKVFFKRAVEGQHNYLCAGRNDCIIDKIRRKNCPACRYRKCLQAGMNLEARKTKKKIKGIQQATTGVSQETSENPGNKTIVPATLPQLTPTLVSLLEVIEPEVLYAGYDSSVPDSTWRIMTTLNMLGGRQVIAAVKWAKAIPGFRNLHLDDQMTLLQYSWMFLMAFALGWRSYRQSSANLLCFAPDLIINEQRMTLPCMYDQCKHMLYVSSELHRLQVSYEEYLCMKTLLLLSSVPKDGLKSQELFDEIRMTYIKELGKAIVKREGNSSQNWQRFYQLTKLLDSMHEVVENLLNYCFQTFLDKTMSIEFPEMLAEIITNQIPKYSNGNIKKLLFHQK

Homo sapiens = organism: Homo sapiens; assay: Selectivity ratio of IC50 for human estrogen receptor beta to IC50 for human mineralocorticoid receptor

| fraction unbound [1] | AUC/dose (Rattus norvegicus) | fraction unbound [2] | fraction unbound [3] | Activity [4] | bioavailability [5] | IC50 (Estrogen receptor) | IC50 [6] | fraction unbound [7] | IC50 (Estrogen receptor beta) | IC50 (Glucocorticoid receptor) | Ratio IC50 (Homo sapiens) | Compound |
| --- | --- | --- | --- | --- | --- | --- | --- | --- | --- | --- | --- | --- |
| < 0.01 | 0.33 µM·kg·h/mg | 0.002 | < 0.01 | inactive | 36% | 3 µM | 0.12 µM | 0.007 | 2.7 µM | 3.4 µM | – | C[C@H](c1ccc(F)cc1)N1C(=O)O[C@](Cc2ccccc2)(c2nc3cc(C(F)(F)F)ccc3[nH]2)C1=O |
| – | 0.067 µM·kg·h/mg | 0.034 | – | inactive | 6% | 17 µM | 0.22 µM | 0.064 | 12 µM | > 20 µM | – | C[C@H](c1ccc(F)cc1)N1C(=O)O[C@](Cc2ccccc2)(c2nc3cc(NS(C)(=O)=O)ccc3[nH]2)C1=O |
| < 0.01 | 0.11 µM·kg·h/mg | 0.002 | < 0.01 | inactive | 15% | 3.3 µM | 0.16 µM | 0.01 | 2.4 µM | 3.8 µM | – | C[C@H](c1ccc(F)cc1)N1C(=O)O[C@](Cc2ccccc2)(c2nc3cc(Cl)ccc3[nH]2)C1=O |
| < 0.01 | 0.046 µM·kg·h/mg | 0.002 | < 0.01 | inactive | 11% | 7.9 µM | 0.034 µM | 0.008 | 2.7 µM | 3.1 µM | > 40 | C[C@H](c1ccc(F)cc1)N1C(=O)O[C@](Cc2ccccc2)(c2nc3cc(-c4cccnc4)ccc3[nH]2)C1=O |
| – | 0.085 µM·kg·h/mg | 0.058 | – | inactive | 15% | > 20 µM | 0.21 µM | 0.064 | 7.3 µM | 17 µM | – | C[C@H](c1ccc(F)cc1)N1C(=O)O[C@](Cc2ccccc2)(c2nc3c(NS(C)(=O)=O)cccc3[nH]2)C1=O |
| – | 0.79 µM·kg·h/mg | – | – | inactive | 54% | 4.9 µM | 0.039 µM | – | 3 µM | 2.9 µM | > 40 | Cc1nocc1-c1ccc2[nH]c([C@@]3(Cc4ccccc4)OC(=O)N([C@H](C)c4ccc(F)cc4)C3=O)nc2c1 |
| – | 0.49 µM·kg·h/mg | 0.04 | – | inactive | 27% | 6.3 µM | 0.12 µM | 0.017 | 2.6 µM | 3 µM | – | C[C@H](c1ccc(F)cc1)N1C(=O)O[C@](Cc2ccccc2)(c2nc3cc(-c4cc[nH]n4)ccc3[nH]2)C1=O |
| – | 0.07 µM·kg·h/mg | 0.093 | – | inactive | 44% | 6.1 µM | 0.04 µM | 0.065 | 5.3 µM | 4.9 µM | > 40 | C[C@H](c1ccc(F)cc1)N1C(=O)O[C@](Cc2ccccc2)(c2nc3cc(N4CCOCC4)ccc3[nH]2)C1=O |
